Legend:
[1] = Half-life in rat at a dose of 3 mg/kg; type: ADME, organism-based; design: dose 3 mg/kg; settings: in vivo
Outline: (§1)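 Plasma concentrations were followed to derive peak level and half-life.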

[2] = Oral bioavailability in rat at a dose of 3 mg/kg; type: ADME, organism-based; settings: in vivo, read-out: Bioavailabiility; outline: as §1
[3] = Peak plasma concentration in rat at a dose of 3 mg/kg; type: ADME, organism-based; design: dose 3 mg/kg; settings: read-out: Concentration; outline: as §1
[4] = biological target: T1, GABA-A receptor; alpha-1/beta-3/gamma-2 (Homo sapiens) (UniProt P14867+P18507+P28472); experiment: Maximum percent change compared to GABA EC20 against GABA-A alpha-1-beta-3-gamma-2 receptor; type: functional
[5] = biological target: T2, GABA-A receptor; alpha-1/beta-3/gamma-2 (Homo sapiens, UniProt P14867+P18507+P28472); experiment: Binding affinity for human GABA-A receptor alpha-4-beta-3-gamma-2 subunits in L(tk-) cells; type: cell-based
T2 sequence (P14867 whole entry): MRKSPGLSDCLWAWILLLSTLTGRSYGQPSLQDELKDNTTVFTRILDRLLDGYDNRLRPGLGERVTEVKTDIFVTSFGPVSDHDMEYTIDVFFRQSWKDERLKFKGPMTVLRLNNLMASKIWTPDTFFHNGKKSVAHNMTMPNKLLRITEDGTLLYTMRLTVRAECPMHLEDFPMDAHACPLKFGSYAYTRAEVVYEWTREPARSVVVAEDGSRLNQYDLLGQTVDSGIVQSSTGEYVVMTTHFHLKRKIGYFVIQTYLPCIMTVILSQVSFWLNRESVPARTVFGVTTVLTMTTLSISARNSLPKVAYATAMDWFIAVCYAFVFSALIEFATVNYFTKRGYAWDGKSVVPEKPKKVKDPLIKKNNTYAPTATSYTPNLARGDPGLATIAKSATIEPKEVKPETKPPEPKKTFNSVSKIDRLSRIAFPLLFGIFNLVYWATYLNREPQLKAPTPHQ
T2 sequence (P18507 whole entry): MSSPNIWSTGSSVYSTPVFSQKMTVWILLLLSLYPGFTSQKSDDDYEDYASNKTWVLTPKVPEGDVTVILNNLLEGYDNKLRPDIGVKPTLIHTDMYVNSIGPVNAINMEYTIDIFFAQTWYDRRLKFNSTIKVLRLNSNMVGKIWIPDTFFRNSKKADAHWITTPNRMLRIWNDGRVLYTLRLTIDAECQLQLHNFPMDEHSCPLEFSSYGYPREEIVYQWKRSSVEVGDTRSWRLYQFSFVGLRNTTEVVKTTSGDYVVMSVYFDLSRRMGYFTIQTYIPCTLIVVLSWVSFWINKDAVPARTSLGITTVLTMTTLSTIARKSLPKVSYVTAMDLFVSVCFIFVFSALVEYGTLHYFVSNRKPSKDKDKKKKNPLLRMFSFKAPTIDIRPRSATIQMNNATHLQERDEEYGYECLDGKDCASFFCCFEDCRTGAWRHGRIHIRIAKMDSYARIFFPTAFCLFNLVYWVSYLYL
T2 sequence (P28472 whole entry): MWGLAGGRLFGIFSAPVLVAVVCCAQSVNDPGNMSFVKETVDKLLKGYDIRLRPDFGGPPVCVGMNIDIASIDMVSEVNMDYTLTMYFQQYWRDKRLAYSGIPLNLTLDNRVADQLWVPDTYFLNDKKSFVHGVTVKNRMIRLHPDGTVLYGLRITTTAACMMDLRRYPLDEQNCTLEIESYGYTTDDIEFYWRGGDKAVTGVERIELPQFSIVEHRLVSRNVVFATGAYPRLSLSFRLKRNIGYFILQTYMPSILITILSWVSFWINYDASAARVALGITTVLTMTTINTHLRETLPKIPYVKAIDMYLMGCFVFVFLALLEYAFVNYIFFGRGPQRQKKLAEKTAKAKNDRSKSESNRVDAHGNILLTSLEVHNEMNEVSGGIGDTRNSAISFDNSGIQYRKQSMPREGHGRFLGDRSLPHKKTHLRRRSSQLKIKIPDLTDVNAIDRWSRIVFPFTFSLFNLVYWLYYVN

[6] = biological target: GABA-A receptor; alpha-2/beta-3/gamma-2 (Homo sapiens) (UniProt P18507+P28472+P47869); experiment: Maximum percent change compared to GABA EC20 against GABA-A alpha-2-beta-3-gamma-2 receptor; type: functional
[7] = biological target: T3, GABA-A receptor; alpha-5/beta-3/gamma-2 (Homo sapiens) (UniProt P18507+P28472+P31644); experiment: Maximum percent change compared to GABA EC20 against GABA-A alpha-5-beta-3-gamma-2 receptor; type: functional
[8] = biological target: T4, GABA-A receptor; alpha-3/beta-3/gamma-2 (Homo sapiens) (UniProt P18507+P28472+P34903); experiment: Maximum percent change compared to GABA EC20 against GABA-A alpha-3-beta-3-gamma-2 receptor; type: functional
[9] = biological target: T5, GABA-A receptor; alpha-3/beta-3/gamma-2 (Homo sapiens, UniProt P18507+P28472+P34903); experiment: Binding affinity for human GABA-A receptor alpha-3-beta-3-gamma-2 subunits in L(tk-) cells; type: cell-based
T5 sequence (P18507 whole entry): T2 sequence (P18507 whole entry)
T5 sequence (P28472 whole entry): T2 sequence (P28472 whole entry)
T5 sequence (P34903 whole entry): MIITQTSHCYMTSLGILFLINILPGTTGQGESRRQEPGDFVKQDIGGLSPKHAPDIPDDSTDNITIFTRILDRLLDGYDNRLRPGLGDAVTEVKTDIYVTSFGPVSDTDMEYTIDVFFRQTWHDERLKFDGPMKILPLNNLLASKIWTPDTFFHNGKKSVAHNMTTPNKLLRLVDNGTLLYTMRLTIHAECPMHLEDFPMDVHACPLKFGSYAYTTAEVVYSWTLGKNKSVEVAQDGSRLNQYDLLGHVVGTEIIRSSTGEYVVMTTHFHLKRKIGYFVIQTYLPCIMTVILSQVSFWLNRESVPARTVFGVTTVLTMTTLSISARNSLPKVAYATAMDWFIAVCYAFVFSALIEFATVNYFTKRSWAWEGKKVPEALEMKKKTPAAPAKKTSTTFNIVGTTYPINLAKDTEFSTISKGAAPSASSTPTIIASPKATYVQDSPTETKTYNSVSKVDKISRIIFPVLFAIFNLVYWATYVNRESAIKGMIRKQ

[10] = biological target: T6, GABA-A receptor; alpha-5/beta-3/gamma-2 (Homo sapiens, UniProt P18507+P28472+P31644); experiment: Binding affinity for human GABA-A receptor alpha-5-beta-3-gamma-2 subunits in L(tk-) cells; type: cell-based
T6 sequence (P18507 whole entry): T2 sequence (P18507 whole entry)
T6 sequence (P28472 whole entry): T2 sequence (P28472 whole entry)
T6 sequence (P31644 whole entry): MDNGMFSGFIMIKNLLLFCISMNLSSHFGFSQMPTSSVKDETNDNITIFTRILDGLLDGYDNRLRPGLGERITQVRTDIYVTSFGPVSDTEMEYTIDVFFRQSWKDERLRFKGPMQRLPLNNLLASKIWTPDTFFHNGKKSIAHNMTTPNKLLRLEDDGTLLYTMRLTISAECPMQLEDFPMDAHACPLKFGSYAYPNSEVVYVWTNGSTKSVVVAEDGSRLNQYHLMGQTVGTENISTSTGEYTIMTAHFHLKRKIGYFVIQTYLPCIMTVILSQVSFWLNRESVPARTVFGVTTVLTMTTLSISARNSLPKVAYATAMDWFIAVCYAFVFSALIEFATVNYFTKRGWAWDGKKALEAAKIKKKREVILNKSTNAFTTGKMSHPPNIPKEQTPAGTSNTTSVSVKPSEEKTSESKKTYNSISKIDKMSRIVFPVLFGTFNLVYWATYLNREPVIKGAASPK

[11] = biological target: T7, GABA-A receptor; alpha-2/beta-3/gamma-2 (Homo sapiens, UniProt P18507+P28472+P47869); experiment: Binding affinity for human GABA-A receptor alpha-2-beta-3-gamma-2 subunits in L(tk-) cells; type: cell-based
T7 sequence (P18507 whole entry): T2 sequence (P18507 whole entry)
T7 sequence (P28472 whole entry): T2 sequence (P28472 whole entry)
T7 sequence (P47869 whole entry): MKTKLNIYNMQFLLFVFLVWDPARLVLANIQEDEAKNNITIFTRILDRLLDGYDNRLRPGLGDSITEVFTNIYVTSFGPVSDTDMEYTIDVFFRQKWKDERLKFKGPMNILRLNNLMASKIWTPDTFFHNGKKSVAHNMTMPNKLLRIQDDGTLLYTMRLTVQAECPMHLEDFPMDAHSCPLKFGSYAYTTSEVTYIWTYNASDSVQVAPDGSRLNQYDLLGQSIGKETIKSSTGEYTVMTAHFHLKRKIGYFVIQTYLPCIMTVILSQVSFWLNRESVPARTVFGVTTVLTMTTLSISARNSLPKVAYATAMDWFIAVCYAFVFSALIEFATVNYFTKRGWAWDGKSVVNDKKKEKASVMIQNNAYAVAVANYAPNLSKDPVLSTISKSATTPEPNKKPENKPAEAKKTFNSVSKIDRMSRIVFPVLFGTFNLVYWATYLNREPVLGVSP

[12] = biological target: T3, GABA-A receptor; alpha-5/beta-3/gamma-2 (Homo sapiens); experiment: Partial agonistic activity against GABA-A receptor alpha-5-beta-3-gamma-2 subunits; type: functional
[13] = biological target: T1, GABA-A receptor; alpha-1/beta-3/gamma-2 (Homo sapiens); experiment: Inverse agonistic activity against GABA-A receptor alpha-1-beta-3-gamma-2 subunits; type: functional
[14] = biological target: T4, GABA-A receptor; alpha-3/beta-3/gamma-2 (Homo sapiens); experiment: Partial agonistic activity against GABA-A receptor alpha-3-beta-3-gamma-2
[15] = biological target: T2, GABA-A receptor; alpha-1/beta-3/gamma-2; experiment: Binding affinity for human GABA-A receptor alpha-1-beta-3-gamma-2 subunits in L(tk-) cells

half-life [1] [min] | bioavailability [2] [%] | Cmax [3] [ng/mL] | Efficacy [4] [%] | Ki [5] [nM] | Efficacy [6] [%] | Efficacy [7] [%] | Efficacy [8] [%] | Ki [9] [nM] | Ki [10] [nM] | Ki [11] [nM] | Activity [12] [%] | Activity [13] [%] | Activity [14] [%] | Ki [15] [nM] | Compound
60 | 33 | 179 | 51 | 71 | 23 | 18 | 38 | 12 | 1.2 | 26 | – | – | – | – | c1ccc(-c2nnc3c4c(c(OCc5ccccn5)nn23)C2CCC4CC2)cc1
– | – | – | – | – | – | – | – | 3.1 | 0.92 | 9.7 | 26 | -15 | -13 | 32 | Cc1cccc(COc2nn3c(C4CC4)nnc3c3ccccc23)n1
